Among the data in ChEMBL document CHEMBL3421535, “Antioxidative compounds from Garcinia buchananii stem bark” (J Nat Prod, 2015) are EC50 and Activity values, retold here.

Holding throughout (type): physicochemical
Data set [1] can be described thus: Antioxidant activity assessed as H2O2 scavenging activity after 15 mins. The procedure, abridged:
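H2O2 scavenging run by the previously reported method. Each sample was measured in triplicate; values are mean ± SD.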

Data set [2] can be described thus: Antioxidant activity assessed as trolox equivalent of ABTS radical scavenging activity after 10 mins by lipophilic-TEAC […] assay. The method, boiled down:
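Lipophilic ABTS TEAC, a modification of the H-TEAC method. Trolox standards (1000, 500, 250, 125, 62.5 μM) and sample dilutions were prepared in 50% DMSO/H2O. Pure DMSO was added to give 10% final DMSO. Processing and measurement followed H-TEAC; quadruplicate, mean ± SD.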

Data set [3] is described as follows: Antioxidant activity assessed as trolox equivalent of APPH radical scavenging activity preincubated for 30 mins followed by APPH addition measured after 90 mins by hydrophilic-ORAC fluorescence assay. To be noted: 1.5 h. The method, boiled down: (§1)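 Hydrophilic TEAC (ABTS) or hydrophilic ORAC run by the previously reported method. Each sample was measured in quadruplicate; values are mean ± SD.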

Data set [4] can be described thus: Antioxidant activity assessed as trolox equivalent of […] radical scavenging activity preincubated for 30 mins followed by […] addition measured after 90 mins by lipophilic-ORAC fluorescence assay. Particulars: 1.5 h. The procedure, abridged: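 Lipophilic ORAC adapted from the Madrona procedure. Trolox standards (200, 100, 50, 25, 12.5 μM) and sample dilutions were made in 7% (w/v) randomly methylated β-cyclodextrin in acetone/H2O (1:1), which also served as blank. Fluorescein and AAPH were prepared in 10 mM phosphate buffer, pH 7.4. AAPH was added after incubation. Read-out otherwise as H-ORAC; quadruplicate, mean ± SD.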

Data set [5] is described as follows: Antioxidant activity assessed as trolox equivalent of ABTS radical scavenging activity after 10 mins by hydrophilic-TEAC fluorescence assay. The procedure, abridged:
as §1

Data set [6] can be described thus: Antioxidant activity assessed as trolox equivalent of ABTS radical scavenging activity measured for 1 to 6 mins by lipophilic-TEAC […] assay. The procedure, abridged: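 Lipophilic TEAC adapted from the hydrophilic ABTS method: Trolox standards (1000, 500, 250, 125, 62.5 μM) and sample dilutions made in 50% DMSO. Pure DMSO added to wells, giving 10% DMSO final. Otherwise processed, measured and handled as in H-TEAC. Quadruplicate analyses, mean ± SD.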

Data set [7] in a line: Antioxidant activity assessed as trolox equivalent of […] radical scavenging activity preincubated for 30 mins followed by […] addition measured every 1.14 mins for 120 mins by lipophilic-ORAC fluorescence assay. To be noted: 2 h. The method, boiled down: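 Lipophilic ORAC (modified Madrona procedure): Trolox standards (200–12.5 μM) and samples diluted in 7% RMCD in acetone/water 1:1. Fluorescein and AAPH prepared in 10 mM phosphate buffer pH 7.4. Fluorescein mixed with standard, sample or RMCD blank, incubated as in H-ORAC, then AAPH added. Read-out and data handling as in H-ORAC. Quadruplicate, mean ± SD.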

Values joined by “and” are separate entries in the source; they are usually repeats but may differ in a detail not shown here. Equal values may be shown once. Bounds are passed on as bounds.

As a reminder, the EC50 is the concentration giving half of the maximal effect. For `O=C1c2c(O)cc(O)c([C@@H]3C(=O)c4c(O)cc(O)cc4O[C@H]3c3ccc(O)c(O)c3)c2O[C@H](c2ccc(O)c(O)c2)[C@H]1O`, the EC50 in data set [1] amounted to 2.8 µM. In addition, the Activity in data set [2] is 5.29 mmolequiv/mmol; in data set [3], 13.73 mmolequiv/mmol; in data set [4], 15 mmolequiv/mmol; in data set [5], 5.58 mmolequiv/mmol.

Turning to `O=C1c2c(cc(O)c([C@@H]3C(=O)c4c(O)cc(O)cc4O[C@H]3c3ccc(O)c(O)c3)c2O)O[C@H](c2ccc(O)c(O)c2)[C@H]1O`, the EC50 in data set [1] worked out at 8.5 µM. Moreover, the Activity in data set [2] worked out at 4.95 mmolequiv/mmol; in data set [3], 7.54 mmolequiv/mmol; in data set [4], 14.56 mmolequiv/mmol; in data set [5], 3.5 mmolequiv/mmol.

As for `COc1cc(C(=O)c2c(O)cc3c(c2OC)C=CC(C)(C)O3)ccc1O`, the EC50 in data set [1] was at most 53.4 µM. Also, the Activity in data set [2] is on record as 1.04 mmolequiv/mmol; in data set [3] it was 2.44 mmolequiv/mmol; in data set [4], 4.87 mmolequiv/mmol; in data set [5], 0.4 mmolequiv/mmol.

Consider `COc1c(O)ccc2c1Oc1cc(O)c(CC=C(C)C)c(O)c1C(=O)O2`, for which the EC50 in data set [1] was at most 45.4 µM. Further, the Activity is reported as 1.68 mmolequiv/mmol in data set [2], 2.5 mmolequiv/mmol in data set [3], 4.34 mmolequiv/mmol in data set [4] and 0.89 mmolequiv/mmol in data set [5].

On to `O=C1c2c(O)cc(O)c(-c3coc4cc(O)cc(O)c4c3=O)c2O[C@H](c2ccc(O)c(O)c2)[C@H]1O`, for which the EC50 in data set [1] amounted to 17.5 µM. Further, the Activity turned out to be 2.92 mmolequiv/mmol in data set [2], 4.38 mmolequiv/mmol in data set [3], 6.96 mmolequiv/mmol in data set [4] and 1.48 mmolequiv/mmol in data set [5].

For `CC(C)=CCc1c(O)cc2oc3c(O)c(O)ccc3c(=O)c2c1O`, the concentration for a half-maximal effect (EC50) in data set [1] was determined as 19.7 µM. Further, the Activity was 2.96 mmolequiv/mmol in data set [2], 1.06 mmolequiv/mmol in data set [3], 3.81 mmolequiv/mmol in data set [4] and 0.89 mmolequiv/mmol in data set [5].

With `O=c1c2cc(O)ccc2oc2cccc(O)c12`, the concentration for a half-maximal effect (EC50) in data set [1] is 80.2 µM. Moreover, the Activity in data set [2] was 1.33 mmolequiv/mmol; in data set [3], 2.43 mmolequiv/mmol; in data set [4], 2.95 mmolequiv/mmol; in data set [5] it was 0.4 mmolequiv/mmol.

As to `O=C1CC(c2ccc(O)cc2)Oc2cc(O)cc(O)c21` (racemic), the Activity in data set [6] was determined as 1.14 mMequiv; in data set [2], 2.94 mmolequiv/mmol; in data set [3], 6.2 mmolequiv/mmol; in data set [4] it was 7.35 mmolequiv/mmol; in data set [5], 1.98 mmolequiv/mmol. For the same compound, the 50% effective concentration (EC50) in data set [1] was found to be 8.6 µM.

As to `O=C1c2c(O)cc(O)cc2O[C@H](c2ccc(O)c(O)c2)C1O` (single isomer, unassigned) [(+)-TAXIFOLIN], the EC50 in data set [1] came to 11.3 µM. Besides, the Activity came to 2.84 mmolequiv/mmol in data set [2], 6.61 mmolequiv/mmol in data set [3], 9.3 mmolequiv/mmol in data set [4] and 2.48 mmolequiv/mmol in data set [5].

For `Oc1cc(O)c2c(c1)O[C@H](c1ccc(O)c(O)c1)[C@H](O)C2` [(-)-EPICATECHIN], the 50% effective concentration (EC50) in data set [1] stood at 4.1 µM. Further, the Activity in data set [2] is given as 5.01 mmolequiv/mmol; in data set [3], 9.98 mmolequiv/mmol; in data set [4], 15.69 mmolequiv/mmol; in data set [5], 3.71 mmolequiv/mmol.

On to `O=C1O[C@H]([C@@H](O)CO)C(O)=C1O` [ASCORBIC ACID], for which the Activity in data set [6] is recorded as 1.05 mMequiv; in data set [2], 1.09 mmolequiv/mmol; in data set [3] it was 0.62 mmolequiv/mmol; in data set [4], 0.73 mmolequiv/mmol; in data set [5], 1.16 mmolequiv/mmol. The concentration for a half-maximal effect (EC50) in data set [1] amounted to 24.2 µM.

On to `Cc1cc(C(C)(C)C)c(O)c(C(C)(C)C)c1` [BUTYLATED HYDROXYTOLUENE], for which the Activity in data set [6] is 0.27 mMequiv; in data set [2], 0.76 mmolequiv/mmol; in data set [4], 0.2 mmolequiv/mmol and 0.12 umolequiv/umol.

In the case of `CC(C)=CC[C@H]1C[C@@]23C[C@@H](CC=C(C)C)C(C)(C)[C@@](CC=C(C)C)(C(=O)C(C(=O)c4ccc(O)c(O)c4)=C2OC1(C)C)C3=O` [CAMBOGIN], the EC50 in data set [1] worked out at 83.3 µM. Further, the Activity came out at 1.67 mmolequiv/mmol in data set [2], 0.6 mmolequiv/mmol in data set [3], 3.68 mmolequiv/mmol in data set [4] and 0.48 mmolequiv/mmol in data set [5].

Regarding `C=C(C)[C@@H](CC=C(C)C)C[C@@]12C[C@@H](CC=C(C)C)C(C)(C)[C@@](CC=C(C)C)(C(=O)C(C(=O)c3ccc(O)c(O)c3)=C1O)C2=O` [GARCINOL], the EC50 in data set [1] was 15.7 µM. Further, the Activity is recorded as 1.92 mmolequiv/mmol in data set [2], 1.28 mmolequiv/mmol in data set [3], 3.44 mmolequiv/mmol in data set [4] and 0.81 mmolequiv/mmol in data set [5].

Consider `CC1(C)C=Cc2c(cc3oc4c(O)c(O)ccc4c(=O)c3c2O)O1` [JACAREUBIN], for which the concentration giving a half-maximal response (EC50) in data set [1] turned out to be 26.3 µM. In addition, the Activity in data set [2] came out at 2.06 mmolequiv/mmol; in data set [3], 1.16 mmolequiv/mmol; in data set [4] it was 2.74 mmolequiv/mmol; in data set [5], 0.84 mmolequiv/mmol.

With `O=c1c(O)c(-c2ccc(O)c(O)c2)oc2cc(O)cc(O)c12` [QUERCETIN], the Activity is recorded as 3.1 mMequiv in data set [6]; 4.84 mmolequiv/mmol in data set [2]; 9.36 mmolequiv/mmol in data set [3]; 11.94 mmolequiv/mmol in data set [4]; 10.4 umolequiv/umol in data set [7]; 4.85 mmolequiv/mmol in data set [5]. Moreover, the EC50 in data set [1] stood at 6.1 µM.
